# Screens from PubChem.
# Ecoli rRNA inh = reduced GFP signal of wild-type E. coli, primary screen, bacterial rRNA inhibitor project, GFP/RFP fluorescence, OD600, single point; 350,000 compounds, 1.6% hits; GFP signal change (wild-type ribosome), % (test concentration not listed); E. coli WT GFP vs humanized-ribosome RFP mutants, 24 h; stronger effect = lower value; DMSO median 0, no signal -100;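 active = significant combined selectivity score with lowered wild-type GFP, culture density cut under 30%, mutant RFP and density less affected; inactive = any of these conditions unmet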
# PglD inh = C. jejuni PglD acetyltransferase inhibitors, primary screen, biochemical, DTNB colorimetric, single point; 360,000 compounds, 0.098% hits; AID 602405, 2012; purified PglD enzyme, DTNB colorimetric CoA detection; inhibition, % at 12.5 µM; UDP-N-acetylbacillosamine N-acetyltransferase PglD (Campylobacter jejuni); in the data active = inhibition above about 16%, passing the limit was not always enough
# Xi reactivation = activators of inactive X chromosome reactivation, primary screen, imaging, XiGFP fibroblasts, GFP high-content imaging, set 2 | XiGFP mouse fibroblasts, % GFP-positive cells imaging, 3 d; cells co-treated with 5-aza-dC sensitizer; scaled so ellipticine positive control = 100% | activation, % at 7.58 µM | 360,000 compounds, 0.055% hits;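 active = mean normalized replicate activation at least 10% and every replicate at or above 10%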
#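 Assay system – SV40-immortalized XiGFP fibroblast cells, line 68-5-11 · Buffer or medium – DMEM supplemented with 5-aza-dC as sensitizing agent · Dosing – one concentration, pinned · Benchmarks – positive control ellipticine, 6 µM final · Times – 3 days compound exposure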
# RAD52 anneal inh = RAD52 DNA annealing inhibitors, primary screen, biochemical, FRET, single point, set 2. DNA repair protein RAD52 homolog (Homo sapiens), P43351. AID 651710, 2012. recombinant RAD52 DNA annealing, FRET fluorescence. inhibition, % at 18.7 µM. 360,000 compounds, 0.46% hits;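 active = every replicate showing at least 50% inhibition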
# RAD54 inh = inhibitors of human RAD54 branch migration, primary screen, biochemical, fluorescence, single point; DNA repair and recombination protein RAD54-like (Homo sapiens), Q92698; RAD54 Holliday junction branch migration, FAM/BHQ fluorescence; inhibition, % at 10.4 µM; 360,000 compounds, 0.14% hits; AID 602329, 2012;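 active = mean normalized replicate activity at least 40 and at least half of replicates scoring 40 or more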;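 note: inhibitors cause a drop in the FAM fluorescence signal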
# E-sel inducer = E-selectin induction in HUVECs, primary screen, imaging, HUVEC, immunofluorescence imaging, single point; normalized: neutral wells 0, TNF-alpha wells 100; activation, % at 7.58 µM; 260,000 compounds, 0.37% hits; AID 686992, 2013;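 active = mean E-selectin-positive cell signal at least 10% of the positive control, reached in at least 60% of replicates, without over 20% cell loss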
#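 Test system: HUVEC; input: 3,000 HUVEC/well; measured by: immunofluorescence imaging; read-out: % PE-positive cells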
# Hits are given with their value; – = inactive; · = not tested or not shown. Most compounds without a hit are left out; they make up all but 2% or so of the library.
SMILES,Ecoli rRNA inh,PglD inh,Xi reactivation,RAD52 anneal inh,RAD54 inh,E-sel inducer
COc1ccc(CCN2CN(S(=O)(=O)c3ccc(OC)cc3)c3nc4ccccc4nc32)cc1,–,·,–,–,·,–
CCN(CC(=O)Nc1ccccc1OC)CC(=O)Nc1c(Cl)ccc(C)c1Cl,-26,–,–,–,–,–
CNC[C@H]1Oc2ccc(NC(=O)Nc3ccc(C(F)(F)F)cc3)cc2C(=O)N([C@@H](C)CO)C[C@H]1C,–,–,–,–,–,·
CCN(CC)CCN(C(=O)Cn1nnc(-c2ccc(C)o2)n1)C(C(=O)NC(C)(C)C)c1cccs1 (stereo unspecified),–,·,–,–,·,128
COc1ccc2c(c1)CC/C(=C/c1cc(OC)c(OC)c(OC)c1)C2=O,-20.1,·,–,–,·,–
Oc1ccc(CN2CCCCC2)c2cccnc12,–,–,·,–,–,·
Cc1ccc(C2=NN=C(NC(=O)CSc3nncn3C)SC2)cc1,-23,–,–,–,–,·
COc1ccc(S(=O)(=O)N(C)C[C@@H]2Oc3c(NC(=O)NC4CCCCC4)cccc3C(=O)N([C@H](C)CO)C[C@H]2C)cc1,–,–,–,–,–,–
COc1ccc(NC(=O)N2[C@@H]3CNC[C@H]2C3c2ccc(-c3ccc(F)cc3)cc2)cc1 (stereo partly specified),–,·,–,57,·,–
C[C@@H]1CCCCO[C@@H](CN(C)Cc2ccc(C(F)(F)F)cc2)[C@H](C)CN([C@@H](C)CO)C(=O)c2cc(NS(=O)(=O)c3cn(C)cn3)ccc2O1,–,–,–,–,–,–
CCCN1CCC2(CC1)CN(Cc1ccc3c(c1)OCO3)[C@H](CO)c1[nH]c3cc(OC)ccc3c12,–,·,–,87,·,–
COc1ccc(NC(=O)N(C)C[C@@H]2Oc3ccc(NS(=O)(=O)c4ccc(F)cc4)cc3C(=O)N([C@@H](C)CO)C[C@H]2C)cc1,–,–,–,–,–,–
COc1ccc2c3c([nH]c2c1)[C@@H](CO)N(Cc1nccs1)CC31CCN(Cc2cncnc2)CC1,–,·,–,50,·,–
O=C(C1CCCC1)N1[C@@H](CO)[C@@H]2c3ccccc3N(S(=O)(=O)c3ccc(F)cc3)C[C@@H]21,–,–,–,–,–,–
Cc1ccc(NC(=S)Nc2cc(-c3ccccc3)[nH]n2)cc1Cl,-20,–,–,–,–,–
O=C(NCC(c1ccco1)N1CCN(c2ccc(F)cc2)CC1)c1ccc2c(c1)OCO2 (stereo unspecified),–,–,–,–,–,·
N/C(=N\OC(=O)Nc1cccc(C(F)(F)F)c1)c1ccno1,-51.2,–,–,–,–,–
CC1=C(C(=O)OCc2ccccc2)C(c2ccc(-c3ccccc3)cc2)NC(=O)N1CCCC(=O)O (stereo unspecified),–,·,–,–,·,–
COC(=O)c1cc(NC(=O)CSc2nnc(N)s2)ccc1Cl,-21.6,–,–,–,–,–
O=C1c2ccccc2C(c2nnnn2Cc2ccccc2)N1Cc1ccc2c(c1)OCO2 (stereo unspecified),-27,·,–,–,·,–
COc1ccc(CN(C)C[C@@H]2OCCCC[C@H](C)Oc3ccc(NC(=O)Nc4cccc5ccccc45)cc3C(=O)N([C@@H](C)CO)C[C@@H]2C)cc1,–,–,–,–,–,–
CC(=O)C1=C(O)C(=O)N(c2ccc(F)cc2)C1c1ccc(C)cc1 (stereo unspecified),–,–,–,–,–,–
